GSTO1 inh = counter-screen for RBBP9 inhibitors: inhibitors of human GSTO1; recombinant GSTO1, activity-based probe fluorescence polarization; inhibition, % at 5.96 µM; actives 1.1% (n = 300,000);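 active = inhibition above the campaign mean inhibition plus 3 SD, cut at about 35% in these data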;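 also: 0% = GSTO1-1 with DMSO and 100% = wells lacking GSTO1-1 enzyme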
Target sequence (P78417 whole entry, looked up): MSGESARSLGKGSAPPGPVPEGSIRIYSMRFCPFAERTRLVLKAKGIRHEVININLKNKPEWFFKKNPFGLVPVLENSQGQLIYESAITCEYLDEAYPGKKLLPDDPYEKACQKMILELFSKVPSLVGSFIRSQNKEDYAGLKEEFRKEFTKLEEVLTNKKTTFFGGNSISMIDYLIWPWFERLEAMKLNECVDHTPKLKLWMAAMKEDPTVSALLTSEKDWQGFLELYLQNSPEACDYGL
Apaf-1 inh = inhibitors of human Apaf-1 apoptosome; reconstituted apoptosome caspase-3 activity, DEVD-Rh110 fluorescence; inhibition, % at 20 µM; actives 0.71% (n = 330,000); O14727; active = inhibition of at least 40% at 20 µM;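 also: plate controls were DMSO wells for no effect and DEVD-CHO caspase inhibitor wells for full effect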
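detection = Rh110 fluorescence intensity | test system = biochemical Apaf-1 apoptosome reconstitution | also added = cytochrome c and DEVD-Rh110 substrate | schedule = 30 min plus 50 min, RT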
PAD4 FP inh = inhibitors of human PAD4. Q9UM07. recombinant PAD4, RCA probe fluorescence polarization. inhibition, % at 6.36 µM. actives 0.41% (n = 330,000);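 active = percent inhibition above a cutoff equal to the mean of all tested compounds plus 3 SD, cut at about 15% in these data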;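 also: 0% = PAD4 with RCA probe and DMSO and 100% = probe without PAD4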
PP5 inh = inhibitors of human protein phosphatase 5 (PP5); inhibition, % at 6.7 µM; actives 0.18% (n = 320,000); purified PP5c, OMFP substrate fluorescence; P53041;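 active = inhibition above the campaign's mean inhibition across all tested compounds plus 3 SD, cut at about 9.5% in these data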;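 also: 0% = DMSO only and 100% = 100 µM cantharidin control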
Fh CTSL1 inh = blocks F. hepatica cathepsin L1 in PFM18AAP counter-screen; recombinant F. hepatica cathepsin L1, Z-Leu-Arg-MCA fluorescence; inhibition, % at 5.96 µM; actives 0.49% (n = 300,000);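 active = inhibition above the mean of all tested compounds plus 3 SD, set per screening campaign, cut at about 17% in these data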;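 also: 0% = plate median of test compound wells and 100% = 1 µM Z-Phe-Ala-diazomethylketone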
UCH37 inh = inhibitors of human deubiquitinating enzyme UCH37 | AID 588478 | purified proteasome/UCH37, Ub-AMC cleavage fluorescence | actives 0.33% (n = 330,000) | Q9Y5K5 | inhibition, % (no concentration beside the values);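 active = mean inhibition over replicate wells above about 20%, limit read from the data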;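 also: 0% = compound-free wells with enzyme and 100% = wells lacking proteasome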
Target sequence (Q9Y5K5 whole entry, looked up): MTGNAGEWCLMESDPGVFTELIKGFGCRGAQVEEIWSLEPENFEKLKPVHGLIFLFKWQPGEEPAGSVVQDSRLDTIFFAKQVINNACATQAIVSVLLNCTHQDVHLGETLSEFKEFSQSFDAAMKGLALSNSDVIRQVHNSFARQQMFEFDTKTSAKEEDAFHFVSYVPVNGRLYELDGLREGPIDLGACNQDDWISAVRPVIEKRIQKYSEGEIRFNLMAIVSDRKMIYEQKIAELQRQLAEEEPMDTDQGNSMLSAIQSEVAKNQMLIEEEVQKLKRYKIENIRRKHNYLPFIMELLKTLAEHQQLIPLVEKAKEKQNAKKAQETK
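Assay system: Proteasome-bound UCH37. Buffer or medium: pH 7.4 Tris-HCl (50 mM) with ovalbumin, ATP-MgCl2, DTT. Incubation: 30 min preincubation with enzyme, 25 min cleavage at room temperature. Measured by: fluorescence, ex 355 nm, em 460 nm. Read-out basis: percent inhibition. Control set: wells without proteasome as full block, compound-free enzyme plus substrate as uninhibited.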
Active calls of the source: *; i = inactive; / = no result shown. Most compounds without a hit are left out; they make up all but 2% or so of the library.

SMILES	GSTO1 inh	Apaf-1 inh	PAD4 FP inh	PP5 inh	Fh CTSL1 inh	UCH37 inh
CCc1nc(SCC(=O)Nc2nnc(CC)s2)c2c(C)c(C)sc2n1	35.2*	-0.6	-2.4	1.4	4.8	3.1
Cc1[nH][nH]c(=O)c1C(c1ccc(-c2ccc(C(=O)O)cc2)o1)c1c(C)[nH][nH]c1=O	/	/	/	/	/	23.0*
CCC(=O)NN=C(C)CC(=O)Nc1ccc(F)cc1	/	/	/	/	/	-1.1
Cc1cc(O)c(C=Nc2ccccn2)c(=O)o1	/	/	/	/	/	-3.2
CC1CCCC(C)N1/N=C/c1ccc(O)c(O)c1 (configuration not stated)	35.9*	1.7	4.5	-0.2	0.8	/
COC(=O)CN(C#N)c1nc(SC)nc(N(C)C)n1	7.0	-13.3	3.9	0.4	29.4*	5.5
Nc1cccc([N+](=O)[O-])c1	1.0	2.8	-3.5	0.5	-6.5	3.2
COc1ccccc1C(C)=NNC(=O)c1nnn(-c2nonc2N)c1C(C)C	/	/	/	/	/	1.4
CC(OC(=O)c1ccc([N+](=O)[O-])s1)C(=O)NC1CCCCC1C (configuration not stated)	/	28.2	-13.9	4.7	/	22.6*
COc1cc(/C=C(\NC(=O)c2ccccc2)C(=O)NCCO)c([N+](=O)[O-])cc1OC	2.1	-0.5	2.4	-1.2	0.2	2.3
COCCn1cnc2c(c1=O)c1nc3ccccc3nc1n2N=Cc1cccc(OC)c1	/	/	/	/	/	1.7
CCOC(=O)Cn1cc(C=NNC(=O)c2cc3ccccc3o2)c2ccccc21	/	/	/	/	/	-26.6
CCc1cc(C(=O)O)c(NC(=O)/C=C/c2ccc(OC)c(OC)c2)s1	-35.0	3.1	-3.7	-0.8	-0.1	24.3*
Cc1nc(SCc2ccc(O)c([N+](=O)[O-])c2)c([N+](=O)[O-])[nH]1	20.2	-18.4	-3.0	-0.7	4.7	20.3*
Cc1[nH]c2ccccc2c1SCC(=O)NC1CCCCC1	12.4	-1.2	-0.7	0.2	23.3*	2.1
Cc1ccc(C2=N/C(=C\c3c(C)nn(-c4ccccc4)c3N3CCCC3)C(=O)O2)cc1	4.9	8.4	0.1	0.7	55.4*	3.2
NC(=O)NNC(=S)Nc1cccc2ccccc12	4.8	-10.2	-0.9	-1.0	91.2*	-2.3
COc1cc2c3nnc(-c4ccc(F)cc4)c-3cn(Cc3cccc(C)c3)c2cc1OC	-0.5	52.9*	-5.7	2.9	3.1	-71.1
COc1ccc(C=NNC(=O)c2nn(-c3ccc(Cl)cc3)c(=O)c3c(N)scc23)cc1	/	/	/	/	/	11.4
CC(=O)Oc1ccc(C=NNS(=O)(=O)c2ccccc2)cc1	/	/	/	/	/	4.8
Cc1nc(N2N=C(c3ccc(Cl)cc3)CC2c2ccco2)sc1C(=O)N(C)C (configuration not stated)	8.9	14.6	-2.7	2.9	25.1*	-187.6
O=C(CCN1C(=O)c2ccccc2C1=O)Nn1cnnc1	4.0	-5.7	-1.6	1.6	-3.3	7.6
COc1ccc(/C=C2\SC(=O)N(CC(=O)NNC(=O)c3ccccc3O)C2=O)cc1OC	38.0*	11.9	2.3	1.1	-0.3	/
O=C(c1ccccc1)[C@@H]1[C@@H](C(=O)c2ccc(F)cc2)[C@@]2(C(=O)Nc3ccccc32)[C@H]2c3ccccc3C=CN12	-2.7	63.7*	-22.9	3.7	-0.3	/
CCOC(=O)c1sc(N=CNc2nc(C)c(C(=O)OCC)s2)nc1C	/	/	/	/	/	-10.0
SMILES	GSTO1 inh	Apaf-1 inh	PAD4 FP inh	PP5 inh	Fh CTSL1 inh	UCH37 inh
Nc1ccc(O)c(C(=O)O)c1	76.0*	/	15.8*	-1.9	-1.4	/
CCCCCc1cc(=O)oc2c(C(CCN3CCCC(C)C3)c3ccc4c(c3)OCO4)c(OC)cc(OC)c12 (configuration not stated)	-2.5	65.6*	2.6	2.6	4.3	/
COC(=O)c1[nH]c(C)c(/C(O)=C2\C(=O)C(=O)N(CCN(C)C)C2c2ccccc2OC)c1C (configuration not stated)	-1.2	0.9	-3.3	0.3	6.1	2.8
Brc1ccc(OCc2nc3ccccc3[nH]2)cc1	36.6*	27.2	-15.0	0.3	2.5	7.2
COc1ccc(CNC(=O)c2ccc(-c3ccccc3)cc2)cc1	-1.0	-5.5	-3.4	1.8	-3.4	2.2
CC1=CC(C)(C)N2C(=O)C3(SCC(=O)N3c3ccc(F)cc3)c3cc(C)cc1c32 (configuration not stated)	-4.6	26.7	-0.2	4.7	-4.4	-0.3
Cc1cccc(NCC(=O)NN=Cc2c[nH]c3ccccc23)c1	/	/	/	/	/	2.4
S=C(NCCNCc1ccccc1)NC1CCCCC1	-13.0	0.7	-3.9	0.6	19.0*	/
O=c1ccc(-c2ccc(S(=O)(=O)Nc3cccc([N+](=O)[O-])c3)s2)n[nH]1	-21.5	3.0	0.6	2.8	21.4*	8.7
CCC[C@@H](CN1CCC[C@H]1CN1C(N)=NC[C@H]1C(C)C)N1C[C@@H]([C@H](C)CC)N(CCCC2CCCC2)C1=N	/	37.0	-4.6	/	/	1.6
COC(=O)C1=C(C)N(C)C(=O)NC1c1cc2c(cc1[N+](=O)[O-])OCO2 (configuration not stated)	35.6*	18.6	3.5	-0.3	2.3	-0.8
O=C(NCc1ccccc1)C(=O)NCC1OCCN1C(=O)c1ccc(Cl)cc1 (configuration not stated)	6.5	-4.5	-2.5	-3.2	5.1	5.3
CCOC(=O)C(=NNc1ccc(Br)cc1)N1CCN(c2ccccc2OC)CC1	/	/	/	/	/	5.1
COC(=O)c1ccc(COc2ccc(/C=C(\C#N)c3nc4ccccc4[nH]3)cc2OC)o1	-6.4	-5.4	-1.5	4.0	4.9	-11.4
CCNC(=S)NN=Cc1cc(C)ccc1C	/	/	/	/	/	5.0
CC(=NNc1nccnc1Cl)c1ccc(O)cc1	/	/	/	/	/	7.5
COc1ccc(CNC(=O)c2c(N)n(CCCN3CCOCC3)c3nc4ccccc4nc23)cc1	4.6	87.3*	-0.3	6.5	-0.5	-265.9
CCc1ccccc1NC(=O)CSc1nnc([C@H](CCSC)NC(=O)OC(C)(C)C)o1	5.4	-5.8	1.3	1.7	54.4*	1.6
CC(=NNc1ncc(Cl)cc1Cl)c1ccc(N2CCOCC2)cc1	/	/	/	/	/	-4.9
CC(C)COC(=O)c1ccc2c(c1O)C(=O)c1ccccc1C2=O	25.2	23.7	-19.4	2.0	24.4*	2.8
O=C1/C(=C/c2ccncc2)SC(=S)N1Nc1ccccc1	36.1*	4.3	-6.6	0.1	-0.3	6.1

High-throughput results from PubChem BioAssay.
